In the M2OR odorant receptor database:

Columns and labels:
Details in all cases: stereoisomer not certain
UniProt Q8VGC6 = molecular target: T1, UniProt Q8VGC6
T1 sequence (whole entry): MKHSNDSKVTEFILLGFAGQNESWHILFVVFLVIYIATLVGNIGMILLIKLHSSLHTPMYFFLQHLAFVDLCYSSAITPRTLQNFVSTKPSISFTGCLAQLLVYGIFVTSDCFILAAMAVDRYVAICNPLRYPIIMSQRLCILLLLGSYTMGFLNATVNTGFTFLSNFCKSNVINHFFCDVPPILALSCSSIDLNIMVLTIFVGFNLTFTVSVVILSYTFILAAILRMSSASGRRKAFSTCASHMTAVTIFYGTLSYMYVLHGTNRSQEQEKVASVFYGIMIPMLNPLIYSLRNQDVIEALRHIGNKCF
Outline: (§1)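 Each entry records the cell line, G-protein, co-transfected protein and tags used. Methods varied with the source, often transient luciferase assays in mammalian cell lines. A receptor–molecule pair is called responsive (active) if the original authors judged its signal statistically different from baseline and non-responsive (inactive) otherwise.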

UniProt Q8VGD7 = molecular target: T2, UniProt Q8VGD7
T2 sequence (whole entry): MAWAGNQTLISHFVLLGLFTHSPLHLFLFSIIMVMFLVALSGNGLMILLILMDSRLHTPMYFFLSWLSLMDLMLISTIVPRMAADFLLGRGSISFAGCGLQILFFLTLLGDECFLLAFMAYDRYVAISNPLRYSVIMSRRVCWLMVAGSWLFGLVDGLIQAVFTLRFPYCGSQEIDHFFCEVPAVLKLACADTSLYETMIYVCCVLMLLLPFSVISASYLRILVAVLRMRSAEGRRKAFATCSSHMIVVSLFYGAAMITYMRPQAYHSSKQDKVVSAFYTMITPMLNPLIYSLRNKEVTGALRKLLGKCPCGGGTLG
Outline: as §1

UniProt Q8VGH1 = molecular target: T3, UniProt Q8VGH1
T3 sequence (whole entry): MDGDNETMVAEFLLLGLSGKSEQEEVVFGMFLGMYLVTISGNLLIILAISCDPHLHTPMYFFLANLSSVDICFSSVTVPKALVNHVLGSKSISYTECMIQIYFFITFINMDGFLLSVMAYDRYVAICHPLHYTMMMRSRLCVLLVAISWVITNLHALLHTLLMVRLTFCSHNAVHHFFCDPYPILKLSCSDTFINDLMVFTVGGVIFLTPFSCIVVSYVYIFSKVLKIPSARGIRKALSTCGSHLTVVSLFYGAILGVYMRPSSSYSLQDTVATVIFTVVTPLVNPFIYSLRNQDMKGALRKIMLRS
Outline: as §1

UniProt Q8VGJ1 = molecular target: T4, UniProt Q8VGJ1
T4 sequence (whole entry): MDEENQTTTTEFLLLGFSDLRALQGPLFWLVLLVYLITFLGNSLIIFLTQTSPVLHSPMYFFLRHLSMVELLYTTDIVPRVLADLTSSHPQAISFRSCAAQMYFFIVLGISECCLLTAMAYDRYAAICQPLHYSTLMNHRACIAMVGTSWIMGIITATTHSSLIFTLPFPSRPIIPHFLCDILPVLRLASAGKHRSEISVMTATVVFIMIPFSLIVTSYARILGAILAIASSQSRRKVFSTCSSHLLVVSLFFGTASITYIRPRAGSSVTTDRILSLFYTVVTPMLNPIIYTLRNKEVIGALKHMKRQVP
Outline: as §1

UniProt Q8VGJ3 = molecular target: T5, UniProt Q8VGJ3
T5 sequence (whole entry): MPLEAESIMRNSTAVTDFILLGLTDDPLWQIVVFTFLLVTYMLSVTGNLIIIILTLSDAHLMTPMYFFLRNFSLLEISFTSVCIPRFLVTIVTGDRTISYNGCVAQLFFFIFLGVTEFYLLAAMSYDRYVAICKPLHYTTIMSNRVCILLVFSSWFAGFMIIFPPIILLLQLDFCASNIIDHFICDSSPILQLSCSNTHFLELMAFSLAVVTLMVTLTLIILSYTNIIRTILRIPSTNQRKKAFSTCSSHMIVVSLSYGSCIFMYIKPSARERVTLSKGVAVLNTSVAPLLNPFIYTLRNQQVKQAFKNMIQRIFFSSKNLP
Outline: as §1

UniProt Q8VGJ5 = molecular target: T6, UniProt Q8VGJ5
T6 sequence (whole entry): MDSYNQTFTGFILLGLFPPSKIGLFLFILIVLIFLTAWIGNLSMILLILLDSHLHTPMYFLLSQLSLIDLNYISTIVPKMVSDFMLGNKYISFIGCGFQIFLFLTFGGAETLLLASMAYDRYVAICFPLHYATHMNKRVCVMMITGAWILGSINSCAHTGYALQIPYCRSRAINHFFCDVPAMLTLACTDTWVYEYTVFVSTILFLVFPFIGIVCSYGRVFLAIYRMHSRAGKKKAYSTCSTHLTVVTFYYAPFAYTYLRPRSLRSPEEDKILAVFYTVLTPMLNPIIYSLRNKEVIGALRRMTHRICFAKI
Outline: as §1

UniProt Q8VGL0 = molecular target: T7, UniProt Q8VGL0
T7 sequence (whole entry): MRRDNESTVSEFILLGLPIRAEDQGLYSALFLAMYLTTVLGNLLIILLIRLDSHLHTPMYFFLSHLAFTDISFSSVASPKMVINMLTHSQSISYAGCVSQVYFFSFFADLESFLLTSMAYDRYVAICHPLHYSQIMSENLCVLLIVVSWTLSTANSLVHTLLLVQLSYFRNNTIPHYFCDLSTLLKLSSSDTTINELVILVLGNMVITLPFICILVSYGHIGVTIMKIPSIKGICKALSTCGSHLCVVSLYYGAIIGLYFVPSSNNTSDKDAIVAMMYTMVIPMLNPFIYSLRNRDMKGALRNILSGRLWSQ
Outline: as §1

UniProt Q8VGL7 = molecular target: T8, UniProt Q8VGL7
T8 sequence (whole entry): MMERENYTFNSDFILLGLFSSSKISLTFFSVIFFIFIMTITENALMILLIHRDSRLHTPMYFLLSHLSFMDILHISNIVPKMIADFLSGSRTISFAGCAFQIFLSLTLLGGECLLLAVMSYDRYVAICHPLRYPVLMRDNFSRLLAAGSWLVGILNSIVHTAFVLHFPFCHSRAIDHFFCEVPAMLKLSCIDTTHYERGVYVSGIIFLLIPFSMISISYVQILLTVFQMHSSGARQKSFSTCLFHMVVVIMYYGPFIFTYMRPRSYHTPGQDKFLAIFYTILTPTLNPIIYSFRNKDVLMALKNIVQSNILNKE
Outline: as §1

UniProt Q8VGM2 = molecular target: T9, UniProt Q8VGM2
T9 sequence (whole entry): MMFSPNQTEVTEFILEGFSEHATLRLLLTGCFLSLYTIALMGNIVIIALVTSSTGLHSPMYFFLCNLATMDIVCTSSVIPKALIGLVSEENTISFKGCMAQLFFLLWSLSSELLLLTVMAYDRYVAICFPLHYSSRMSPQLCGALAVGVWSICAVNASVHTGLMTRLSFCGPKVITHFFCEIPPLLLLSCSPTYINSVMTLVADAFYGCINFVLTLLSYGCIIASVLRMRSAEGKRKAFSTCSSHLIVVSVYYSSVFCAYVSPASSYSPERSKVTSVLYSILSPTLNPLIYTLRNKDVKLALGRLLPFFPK
Outline: as §1

UniProt Q8VGP6 = molecular target: T10, UniProt Q8VGP6
T10 sequence (whole entry): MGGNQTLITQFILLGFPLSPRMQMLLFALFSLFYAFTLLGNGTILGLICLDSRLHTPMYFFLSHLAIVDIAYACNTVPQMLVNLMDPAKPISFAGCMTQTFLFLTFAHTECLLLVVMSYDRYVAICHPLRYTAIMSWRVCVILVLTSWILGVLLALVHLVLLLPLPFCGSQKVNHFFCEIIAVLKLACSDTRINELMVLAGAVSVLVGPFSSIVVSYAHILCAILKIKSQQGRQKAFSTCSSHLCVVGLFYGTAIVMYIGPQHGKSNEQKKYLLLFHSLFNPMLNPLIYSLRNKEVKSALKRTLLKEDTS
Outline: as §1

UniProt Q8VGQ3 = molecular target: T11, UniProt Q8VGQ3
T11 sequence (whole entry): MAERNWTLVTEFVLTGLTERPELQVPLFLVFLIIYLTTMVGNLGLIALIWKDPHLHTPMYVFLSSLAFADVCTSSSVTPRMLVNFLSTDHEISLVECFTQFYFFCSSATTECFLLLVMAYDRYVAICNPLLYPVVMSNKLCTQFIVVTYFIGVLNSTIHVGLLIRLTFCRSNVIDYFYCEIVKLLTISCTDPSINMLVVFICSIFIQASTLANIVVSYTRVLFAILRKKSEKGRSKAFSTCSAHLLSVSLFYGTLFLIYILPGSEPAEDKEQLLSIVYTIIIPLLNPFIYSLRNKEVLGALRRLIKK
Outline: as §1

UniProt Q8VGT4 = molecular target: T12, UniProt Q8VGT4
T12 sequence (whole entry): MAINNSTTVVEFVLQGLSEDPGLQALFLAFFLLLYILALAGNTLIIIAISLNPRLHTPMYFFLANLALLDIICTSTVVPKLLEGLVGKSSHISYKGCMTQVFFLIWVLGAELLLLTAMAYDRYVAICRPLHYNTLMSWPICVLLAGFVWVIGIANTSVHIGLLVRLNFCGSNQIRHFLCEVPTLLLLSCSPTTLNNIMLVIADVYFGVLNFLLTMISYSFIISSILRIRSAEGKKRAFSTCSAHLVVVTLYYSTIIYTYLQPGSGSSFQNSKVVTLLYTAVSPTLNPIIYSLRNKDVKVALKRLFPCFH
Outline: as §1

UniProt Q8VGU3 = molecular target: T13, UniProt Q8VGU3
T13 sequence (whole entry): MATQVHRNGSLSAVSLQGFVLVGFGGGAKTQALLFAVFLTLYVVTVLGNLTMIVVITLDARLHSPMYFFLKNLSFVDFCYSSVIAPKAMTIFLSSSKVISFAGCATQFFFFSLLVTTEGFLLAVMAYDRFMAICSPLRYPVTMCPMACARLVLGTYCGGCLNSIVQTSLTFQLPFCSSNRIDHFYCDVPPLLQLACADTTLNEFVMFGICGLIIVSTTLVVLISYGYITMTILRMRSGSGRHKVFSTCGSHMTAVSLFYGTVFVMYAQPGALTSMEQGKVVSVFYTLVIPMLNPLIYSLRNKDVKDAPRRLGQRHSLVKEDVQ
Outline: as §1

UniProt Q8VGV1 = molecular target: T14, UniProt Q8VGV1
T14 sequence (whole entry): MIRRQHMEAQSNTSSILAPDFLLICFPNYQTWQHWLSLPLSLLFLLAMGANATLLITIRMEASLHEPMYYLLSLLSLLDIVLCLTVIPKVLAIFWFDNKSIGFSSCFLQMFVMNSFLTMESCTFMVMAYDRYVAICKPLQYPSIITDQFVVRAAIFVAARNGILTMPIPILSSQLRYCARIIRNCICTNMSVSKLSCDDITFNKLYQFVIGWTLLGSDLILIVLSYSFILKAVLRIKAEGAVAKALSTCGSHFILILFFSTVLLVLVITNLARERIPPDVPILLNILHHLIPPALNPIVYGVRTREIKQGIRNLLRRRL
Outline: as §1

UniProt Q8VGV7 = molecular target: T15, UniProt Q8VGV7
T15 sequence (whole entry): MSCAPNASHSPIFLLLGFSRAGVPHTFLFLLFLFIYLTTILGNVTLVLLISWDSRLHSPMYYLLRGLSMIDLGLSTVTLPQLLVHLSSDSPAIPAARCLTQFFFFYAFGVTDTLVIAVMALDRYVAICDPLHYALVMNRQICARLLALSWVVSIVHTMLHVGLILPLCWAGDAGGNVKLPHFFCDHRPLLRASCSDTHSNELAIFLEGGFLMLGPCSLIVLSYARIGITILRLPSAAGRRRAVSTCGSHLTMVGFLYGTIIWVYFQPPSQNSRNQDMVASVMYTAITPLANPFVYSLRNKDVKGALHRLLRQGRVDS
Outline: as §1

UniProt Q8VGX3 = molecular target: T16, UniProt Q8VGX3
T16 sequence (whole entry): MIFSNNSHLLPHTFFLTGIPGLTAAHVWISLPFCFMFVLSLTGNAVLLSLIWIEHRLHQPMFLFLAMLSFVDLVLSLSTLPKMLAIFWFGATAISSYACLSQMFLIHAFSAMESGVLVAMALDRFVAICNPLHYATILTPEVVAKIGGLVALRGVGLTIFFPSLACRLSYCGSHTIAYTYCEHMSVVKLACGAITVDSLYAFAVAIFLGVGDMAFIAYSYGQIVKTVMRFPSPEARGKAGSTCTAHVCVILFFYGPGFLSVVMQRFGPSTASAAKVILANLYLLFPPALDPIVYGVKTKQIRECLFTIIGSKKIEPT
Outline: as §1

UniProt Q8VGX5 = molecular target: T17, UniProt Q8VGX5
T17 sequence (whole entry): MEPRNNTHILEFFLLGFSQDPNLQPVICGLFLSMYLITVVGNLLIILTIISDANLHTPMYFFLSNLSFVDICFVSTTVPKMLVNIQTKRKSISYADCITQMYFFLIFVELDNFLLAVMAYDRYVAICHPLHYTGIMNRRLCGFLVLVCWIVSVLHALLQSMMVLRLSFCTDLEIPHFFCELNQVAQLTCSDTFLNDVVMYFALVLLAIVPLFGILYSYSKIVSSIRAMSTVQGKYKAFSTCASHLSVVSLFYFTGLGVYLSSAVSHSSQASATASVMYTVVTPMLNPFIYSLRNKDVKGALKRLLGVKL
Outline: as §1

Measured: odorant receptor agonist call

COc1cc(C(=O)O)ccc1O
inactive: UniProt Q8VGC6 | UniProt Q8VGD7 | UniProt Q8VGH1 | UniProt Q8VGJ1 | UniProt Q8VGJ3 | UniProt Q8VGJ5 | UniProt Q8VGL0 | UniProt Q8VGL7 | UniProt Q8VGM2 | UniProt Q8VGP6 | UniProt Q8VGQ3 | UniProt Q8VGT4 | UniProt Q8VGU3 | UniProt Q8VGV1 | UniProt Q8VGV7 | UniProt Q8VGX3 | UniProt Q8VGX5

CC1(C)CC(=O)CC(=O)C1
inactive: UniProt Q8VGC6 | UniProt Q8VGJ3 | UniProt Q8VGL0 | UniProt Q8VGU3 | UniProt Q8VGV7 | UniProt Q8VGX3 | UniProt Q8VGX5

COc1nccnc1C
inactive: UniProt Q8VGC6 | UniProt Q8VGJ3 | UniProt Q8VGL0 | UniProt Q8VGU3 | UniProt Q8VGV7 | UniProt Q8VGX3 | UniProt Q8VGX5
